{"data": "Assay results gathered from unrelated publications", "target": "Mitogen-activated protein kinase 9 (MAPK9, Homo sapiens, UniProt P45984)", "note": "Each line is one published result; the experiments were not run side by side."}
{"SMILES": "CNC(=O)c1cc(Oc2ccc(NC(=O)Nc3ccc(Cl)c(C(F)(F)F)c3)cc2)ccn1", "observed": "enzyme activity", "action": "inhibitor", "tested at": "10 µM", "quantity": "inhibition", "value": "54%"}
{"SMILES": "CC(C)(C)c1nc2c(s1)c1nc(N)ncc1c1ccc(NS(=O)(=O)c3c(F)cccc3F)c(F)c12", "observed": "enzyme activity", "action": "inhibitor", "technique": "radiometric", "tested at": "1 µM", "quantity": "remaining activity", "value": "95%"}
{"SMILES": "CNC(=O)Nc1ccc2c(c1)CC[C@@]21OC(=O)N(CC(=O)N(Cc2ccc(F)cc2)[C@@H](C)C(F)(F)F)C1=O", "observed": "cell-free assay", "technique": "competition with immobilised ligand", "tested at": "1 µM", "quantity": "remaining binding", "value": "70%"}
{"SMILES": "Cc1cc(NC(=O)c2cccc3cc(-c4cccc5[nH]nc(N)c45)ccc23)ccc1F", "observed": "enzyme activity", "action": "inhibitor", "tested at": "0.1 µM", "quantity": "activity vs control", "value": "86%"}
{"SMILES": "Cn1c(=O)n(-c2ccc(C(C)(C)C#N)cc2)c2c3cc(-c4cnc5ccccc5c4)ccc3ncc21", "observed": "enzyme activity", "action": "inhibitor", "tested at": "10 µM", "quantity": "remaining activity", "value": "89%"}
{"SMILES": "COc1cc2ncnc(Nc3ccc(Oc4ccccc4)c(C)c3C)c2cc1OC", "observed": "enzyme activity", "action": "inhibitor", "tested at": "1 µM", "quantity": "inhibition", "value": "7%"}
{"SMILES": "CC1=C(C#N)[C@@H](c2ccc3[nH]nc(C)c3c2)C(C#N)=C(c2ccc(Cl)cc2)N1", "observed": "cell-free assay", "technique": "competition with immobilised ligand", "tested at": "1 µM", "quantity": "remaining binding", "value": "89.5%"}
{"SMILES": "Cn1c2c(c3ccc(Cl)c(Cl)c31)C(C#N)C1(CCNCC1)NC2=O (racemic)", "observed": "thermal stability", "technique": "DSF", "tested at": "10 µM", "quantity": "ΔTm", "value": "0.2 °C"}
{"SMILES": "O=C(Nc1cnn(-c2csc(C(=O)NC3COC3)c2)c1)Nc1ccccc1Cl", "observed": "enzyme activity", "action": "inhibitor", "tested at": "5 µM", "quantity": "remaining activity", "value": "34.1%"}
{"SMILES": "COc1cc(Cl)c(C(=O)N[C@@H](CN[C@H]2CC[C@@H](N)CC2)Cc2ccc(C#N)cc2)cc1-c1ccc(CN[C@H](C)c2ccc(C)cc2)o1", "observed": "enzyme activity", "action": "inhibitor", "tested at": "1 µM", "quantity": "remaining activity", "value": "93%"}
{"SMILES": "Cc1sc(C(=O)NC2COC2)cc1-n1cc(NC(=O)Nc2c(F)cccc2Cl)cn1", "observed": "enzyme activity", "action": "inhibitor", "tested at": "10 µM", "quantity": "remaining activity", "value": "51.9%"}
{"SMILES": "FC(F)c1nc2ccccc2n1-c1nc(N2CCOCC2)nc(N2CCOCC2)n1", "observed": "enzyme activity", "action": "inhibitor", "tested at": "10 µM", "quantity": "remaining activity", "value": "87%"}
{"SMILES": "O=C1Nc2ccc(Cl)cc2C1=Cc1cc(Cl)c(O)c(Cl)c1", "observed": "cell-free assay", "tested at": "0.5 µM", "quantity": "remaining signal", "value": "100%"}
{"SMILES": "N#CC1c2c([nH]c3c(Cl)c(Cl)ccc23)C(=O)NC12CCCCC2 (racemic)", "observed": "thermal stability", "technique": "DSF", "tested at": "10 µM", "quantity": "ΔTm", "value": "0.7 °C"}
{"SMILES": "CN(c1ncccc1CNc1nc(Nc2ccc3c(c2)CC(=O)N3)ncc1C(F)(F)F)S(C)(=O)=O", "observed": "enzyme activity", "action": "inhibitor", "tested at": "1 µM", "quantity": "inhibition", "value": "12.4%"}
{"SMILES": "O=C(NCc1ncc(C(F)(F)F)cc1Cl)c1ccc2c(c1)C1(CCS(=O)(=O)CC1)[C@@H](C1CC1)N2S(=O)(=O)c1ccc(F)cc1", "observed": "cell-free assay", "technique": "competition with immobilised ligand", "tested at": "1 µM", "quantity": "remaining binding", "value": "82%"}
{"SMILES": "CC1(C)NC(=O)c2[nH]c3c(Cl)c(Cl)ccc3c2C1C#N (centres unmarked)", "observed": "thermal stability", "technique": "DSF", "tested at": "10 µM", "quantity": "ΔTm", "value": "0.8 °C"}
{"SMILES": "O=C1NC(=O)c2cc(Nc3ccc(F)cc3)c(Nc3ccc(F)cc3)cc21", "observed": "cell-free assay", "tested at": "0.5 µM", "quantity": "remaining signal", "value": "61.4%"}
{"SMILES": "Cc1ccc(C(=O)Nc2ccc(CN3CCN(C)CC3)c(C(F)(F)F)c2)cc1C#Cc1cnc2cccnn12", "observed": "enzyme activity", "action": "inhibitor", "tested at": "23.5 nM", "quantity": "remaining activity", "value": "62%"}
{"SMILES": "N#CCCc1ccc2c(c1)-c1[nH]c3ccc([N+](=O)[O-])cc3c1CC(=O)N2", "observed": "cell-free assay", "tested at": "0.5 µM", "quantity": "remaining signal", "value": "97.1%"}
{"SMILES": "CC(C)(C)C(=O)c1sc(NC2CCCCC2)nc1N", "observed": "enzyme activity", "action": "inhibitor", "tested at": "10 µM", "quantity": "remaining activity", "value": "90%"}
{"SMILES": "CCN1CCC2(CC1)NC(=O)c1c(c3ccc(Cl)c(Cl)c3n1C)C2C#N (racemic)", "observed": "thermal stability", "technique": "DSF", "tested at": "10 µM", "quantity": "ΔTm", "value": "-0.1 °C"}
{"SMILES": "FC(F)(F)c1ccc2c(c1)nc(-c1cccnc1)n2C1CC1", "observed": "cell-free assay", "technique": "competition with immobilised ligand", "tested at": "1 µM", "quantity": "remaining binding", "value": "100%"}
{"SMILES": "CN1CCC2(CC1)NC(=O)c1c(c3ccc(Cl)c(Cl)c3n1C)C2C#N (racemic)", "observed": "thermal stability", "technique": "DSF", "tested at": "10 µM", "quantity": "ΔTm", "value": "-0.2 °C"}
{"SMILES": "Cn1nc(C(F)(F)F)cc1-c1cnc(N2CCc3cc(S(=O)(=O)Nc4c(F)cc(Cl)cc4F)cc(N4CCCC4=O)c32)nc1", "observed": "cell-free assay", "technique": "competition with immobilised ligand", "tested at": "1 µM", "quantity": "remaining binding", "value": "95%"}
{"SMILES": "Cn1c2c(c3ccc(Cl)c(Cl)c31)C(C#N)C(C)(C)NC2=O (centres unmarked)", "observed": "thermal stability", "technique": "DSF", "tested at": "10 µM", "quantity": "ΔTm", "value": "0.4 °C"}
{"SMILES": "O=C1CCc2cc(Nc3cc(OC4CCOCC4)c([N+](=O)[O-])cc3Cl)ccc2N1", "observed": "cell-free assay", "technique": "competition with immobilised ligand", "tested at": "1 µM", "quantity": "remaining binding", "value": "86%"}
{"SMILES": "COc1cc(Nc2cnc(C#N)c(O[C@H](C)CN(C)C)n2)ncc1-c1cnn(C)c1", "observed": "enzyme activity", "action": "inhibitor", "technique": "radiometric", "tested at": "1 µM", "quantity": "remaining activity", "value": "98%"}
{"SMILES": "CC(=O)Nc1c(C(C)=O)c(=O)n(C)c2nc(-c3ccc(Cl)cc3Cl)c(-c3ccc(Cl)cc3)cc12", "observed": "cell-free assay", "technique": "competition with immobilised ligand", "tested at": "1 µM", "quantity": "remaining binding", "value": "100%"}
{"SMILES": "CC/C(=N\\NC(=O)NCc1cccc(O)c1)c1ccc(O)c(C)c1O", "observed": "enzyme activity", "action": "inhibitor", "tested at": "0.1 µM", "quantity": "inhibition", "value": "-4.8%"}
{"SMILES": "CNC(=O)c1ccc(Nc2ncc(C(F)(F)F)c(NCc3nccnc3N(C)S(C)(=O)=O)n2)cc1", "observed": "cell-free assay", "technique": "competition with immobilised ligand", "tested at": "0.1 µM", "quantity": "remaining binding", "value": "95%"}
{"SMILES": "Cc1ccc(NC(=O)c2ccc(CN3CCN(C)CC3)cc2)cc1Nc1nc(-c2cccnc2)cs1", "observed": "cell-free assay", "tested at": "0.5 µM", "quantity": "remaining signal", "value": "110%"}
